Data: ChEMBL document CHEMBL5653631, “A Potent and Selective ULK1 Inhibitor Suppresses Autophagy and Sensitizes Cancer Cells to Nutrient Stress” (iScience, 2018)

Assays:
[1] = biological target: T1, Serine/threonine-protein kinase 17A (Homo sapiens) (UniProt Q9UEE5); experiment: Inhibition of human recombinant DRAK1 at 40 nM in presence of ATP by radiometric assay relative to control
T1 sequence (whole entry): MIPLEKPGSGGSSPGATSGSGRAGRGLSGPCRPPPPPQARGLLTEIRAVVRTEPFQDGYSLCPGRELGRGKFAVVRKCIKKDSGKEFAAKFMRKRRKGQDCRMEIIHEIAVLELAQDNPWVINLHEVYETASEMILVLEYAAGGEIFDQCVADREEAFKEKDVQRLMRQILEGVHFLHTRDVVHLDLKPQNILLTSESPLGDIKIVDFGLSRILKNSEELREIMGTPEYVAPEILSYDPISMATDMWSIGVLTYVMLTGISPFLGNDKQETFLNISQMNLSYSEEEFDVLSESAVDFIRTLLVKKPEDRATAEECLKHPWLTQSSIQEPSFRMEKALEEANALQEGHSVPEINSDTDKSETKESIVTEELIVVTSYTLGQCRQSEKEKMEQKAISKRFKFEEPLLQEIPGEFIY

[2] = biological target: Serine/threonine-protein kinase pim-2 (Homo sapiens) (UniProt Q9P1W9); experiment: Inhibition of human recombinant PIM2 at 40 nM related to control ULK1
[3] = biological target: T2, Dual specificity tyrosine-phosphorylation-regulated kinase 2 (Homo sapiens) (UniProt Q92630); experiment: Inhibition of human recombinant DYRK2 at 40 nM in presence of ATP by radiometric assay relative to control
T2 sequence (whole entry): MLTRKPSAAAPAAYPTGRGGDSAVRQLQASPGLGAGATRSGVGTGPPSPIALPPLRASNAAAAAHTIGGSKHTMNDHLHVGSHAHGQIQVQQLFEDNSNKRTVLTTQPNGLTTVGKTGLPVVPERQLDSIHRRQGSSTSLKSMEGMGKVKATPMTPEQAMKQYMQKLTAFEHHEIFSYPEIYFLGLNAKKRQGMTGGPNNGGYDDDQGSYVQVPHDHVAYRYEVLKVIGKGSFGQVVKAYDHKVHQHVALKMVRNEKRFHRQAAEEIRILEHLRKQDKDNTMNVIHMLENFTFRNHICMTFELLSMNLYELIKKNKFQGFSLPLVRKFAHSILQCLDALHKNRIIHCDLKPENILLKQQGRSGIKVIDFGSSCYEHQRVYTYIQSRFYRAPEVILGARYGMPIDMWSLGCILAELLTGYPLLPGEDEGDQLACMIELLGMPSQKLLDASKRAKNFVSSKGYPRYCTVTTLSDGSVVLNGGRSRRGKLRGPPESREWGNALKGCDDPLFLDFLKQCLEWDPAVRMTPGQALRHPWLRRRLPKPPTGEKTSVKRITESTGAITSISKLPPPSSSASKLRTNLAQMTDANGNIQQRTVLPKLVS

[4] = biological target: Serine/threonine-protein kinase pim-2 (Homo sapiens) (UniProt Q9P1W9); experiment: Inhibition of human recombinant PIM2 at 500 nM in presence of ATP by radiometric assay relative to control
[5] = biological target: Serine/threonine-protein kinase 38-like (Homo sapiens) (UniProt Q9Y2H1); experiment: Inhibition of human recombinant NDR2 at 500 nM in presence of ATP by radiometric assay relative to control
[6] = biological target: Cyclin-dependent kinase 4 (Homo sapiens) (UniProt P11802); experiment: Inhibition of human recombinant CDK4 at 15 nM in presence of ATP by radiometric assay relative to control
[7] = biological target: Ephrin type-A receptor 4 (Homo sapiens) (UniProt P54764); experiment: Inhibition of human recombinant EphA4 at 15 nM in presence of ATP by radiometric assay relative to control
[8] = biological target: Focal adhesion kinase 1 (Homo sapiens) (UniProt Q05397); experiment: Inhibition of human recombinant FAK at 15 nM in presence of ATP by radiometric assay relative to control
[9] = biological target: T3, Activin receptor type-1 (Homo sapiens) (UniProt Q04771); experiment: Inhibition of human recombinant ALK2 at 15 nM related to control ULK1
T3 sequence (whole entry): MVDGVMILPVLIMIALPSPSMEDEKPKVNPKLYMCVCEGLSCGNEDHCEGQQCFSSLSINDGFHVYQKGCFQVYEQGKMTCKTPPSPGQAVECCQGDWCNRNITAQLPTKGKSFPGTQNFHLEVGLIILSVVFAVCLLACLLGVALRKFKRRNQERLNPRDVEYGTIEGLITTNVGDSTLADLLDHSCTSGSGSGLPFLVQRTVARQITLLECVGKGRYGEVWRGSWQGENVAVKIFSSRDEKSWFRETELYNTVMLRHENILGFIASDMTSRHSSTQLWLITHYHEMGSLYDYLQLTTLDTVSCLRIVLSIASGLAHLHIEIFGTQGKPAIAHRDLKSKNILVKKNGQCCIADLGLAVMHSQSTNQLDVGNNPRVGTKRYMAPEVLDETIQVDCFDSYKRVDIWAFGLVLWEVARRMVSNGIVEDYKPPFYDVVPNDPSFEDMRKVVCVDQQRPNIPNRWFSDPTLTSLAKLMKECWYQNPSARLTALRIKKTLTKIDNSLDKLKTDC
How it was run: (§1)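 Panel of 327 recombinant human kinases, each assayed in vitro by radiometric activity assay in duplicate at a single inhibitor concentration per compound, chosen with reference to its ULK1 inhibition. Activity remaining was expressed as percent of vehicle control, and percent inhibition was calculated as 100 minus percent activity remaining.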

[10] = biological target: T4, Serine/threonine-protein kinase A-Raf (Homo sapiens) (UniProt P10398); experiment: Inhibition of human recombinant ARAF at 15 nM related to control ULK1; how it was run: as §1
T4 sequence (whole entry): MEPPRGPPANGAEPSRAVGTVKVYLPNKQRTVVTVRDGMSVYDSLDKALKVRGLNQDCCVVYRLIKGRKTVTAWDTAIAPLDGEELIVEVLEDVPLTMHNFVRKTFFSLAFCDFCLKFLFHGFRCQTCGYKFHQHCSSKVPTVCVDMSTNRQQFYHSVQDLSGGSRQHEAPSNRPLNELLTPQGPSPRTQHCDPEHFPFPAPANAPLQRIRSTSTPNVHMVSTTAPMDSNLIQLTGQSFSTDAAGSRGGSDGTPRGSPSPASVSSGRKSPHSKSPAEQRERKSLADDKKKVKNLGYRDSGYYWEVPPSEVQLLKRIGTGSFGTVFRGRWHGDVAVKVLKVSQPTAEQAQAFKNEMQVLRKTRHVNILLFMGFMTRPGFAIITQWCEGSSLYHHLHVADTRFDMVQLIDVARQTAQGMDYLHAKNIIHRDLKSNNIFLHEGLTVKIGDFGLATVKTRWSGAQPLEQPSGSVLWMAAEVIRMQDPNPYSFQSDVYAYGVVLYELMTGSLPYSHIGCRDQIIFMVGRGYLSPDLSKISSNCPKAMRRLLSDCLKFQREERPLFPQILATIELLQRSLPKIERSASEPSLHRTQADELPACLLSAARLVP

[11] = biological target: High affinity nerve growth factor receptor (Homo sapiens) (UniProt P04629); experiment: Inhibition of human recombinant TRKA at 15 nM in presence of ATP by radiometric assay relative to control
[12] = biological target: Serine/threonine-protein kinase PLK2 (Homo sapiens) (UniProt Q9NYY3); experiment: Inhibition of human recombinant PLK2 at 15 nM related to control ULK1
Chain of Serine/threonine-protein kinase PLK2 (Homo sapiens) (Q9NYY3 whole entry, looked up): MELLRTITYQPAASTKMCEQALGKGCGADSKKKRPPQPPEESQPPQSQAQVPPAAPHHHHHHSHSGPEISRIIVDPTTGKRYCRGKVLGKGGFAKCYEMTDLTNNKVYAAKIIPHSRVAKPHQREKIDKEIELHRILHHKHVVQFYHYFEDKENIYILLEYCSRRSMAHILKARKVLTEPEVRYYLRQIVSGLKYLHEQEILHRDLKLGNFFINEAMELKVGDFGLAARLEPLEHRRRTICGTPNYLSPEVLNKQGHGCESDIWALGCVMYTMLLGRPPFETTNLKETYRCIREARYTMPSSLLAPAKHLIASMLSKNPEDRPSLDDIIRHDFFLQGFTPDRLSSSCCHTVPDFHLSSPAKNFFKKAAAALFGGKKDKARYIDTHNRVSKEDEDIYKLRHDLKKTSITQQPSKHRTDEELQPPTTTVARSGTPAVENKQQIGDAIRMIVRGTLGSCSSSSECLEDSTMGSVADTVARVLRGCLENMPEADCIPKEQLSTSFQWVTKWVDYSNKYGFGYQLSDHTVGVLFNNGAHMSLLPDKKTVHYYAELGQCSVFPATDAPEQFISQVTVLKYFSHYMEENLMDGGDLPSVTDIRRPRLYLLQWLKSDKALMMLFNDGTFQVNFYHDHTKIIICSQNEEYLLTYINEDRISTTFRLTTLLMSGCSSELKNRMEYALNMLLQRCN

Chain of Serine/threonine-protein kinase pim-2 (Homo sapiens) (Q9P1W9 whole entry, looked up): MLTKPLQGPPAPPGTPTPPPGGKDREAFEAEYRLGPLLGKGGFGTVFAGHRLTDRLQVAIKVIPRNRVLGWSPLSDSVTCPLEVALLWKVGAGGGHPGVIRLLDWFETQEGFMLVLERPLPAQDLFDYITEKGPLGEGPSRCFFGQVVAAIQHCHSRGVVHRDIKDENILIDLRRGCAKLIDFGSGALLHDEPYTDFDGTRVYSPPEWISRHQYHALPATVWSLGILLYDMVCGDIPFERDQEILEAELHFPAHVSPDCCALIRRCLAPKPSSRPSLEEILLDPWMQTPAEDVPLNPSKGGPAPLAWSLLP
Chain of Serine/threonine-protein kinase 38-like (Homo sapiens) (Q9Y2H1 2-464 limits assumed): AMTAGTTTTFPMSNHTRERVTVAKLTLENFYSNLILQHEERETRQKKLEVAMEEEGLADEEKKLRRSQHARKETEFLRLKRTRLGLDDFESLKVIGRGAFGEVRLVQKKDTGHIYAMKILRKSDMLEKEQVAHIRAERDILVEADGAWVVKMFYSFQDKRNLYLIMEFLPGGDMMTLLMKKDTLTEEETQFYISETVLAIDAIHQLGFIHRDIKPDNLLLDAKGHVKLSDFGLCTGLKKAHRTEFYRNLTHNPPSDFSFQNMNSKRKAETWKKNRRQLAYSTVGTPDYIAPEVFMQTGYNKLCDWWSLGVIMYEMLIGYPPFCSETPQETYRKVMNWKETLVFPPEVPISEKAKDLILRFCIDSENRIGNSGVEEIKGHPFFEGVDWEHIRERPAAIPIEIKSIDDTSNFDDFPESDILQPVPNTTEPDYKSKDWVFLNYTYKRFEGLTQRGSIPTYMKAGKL
Chain of Cyclin-dependent kinase 4 (Homo sapiens) (P11802 whole entry): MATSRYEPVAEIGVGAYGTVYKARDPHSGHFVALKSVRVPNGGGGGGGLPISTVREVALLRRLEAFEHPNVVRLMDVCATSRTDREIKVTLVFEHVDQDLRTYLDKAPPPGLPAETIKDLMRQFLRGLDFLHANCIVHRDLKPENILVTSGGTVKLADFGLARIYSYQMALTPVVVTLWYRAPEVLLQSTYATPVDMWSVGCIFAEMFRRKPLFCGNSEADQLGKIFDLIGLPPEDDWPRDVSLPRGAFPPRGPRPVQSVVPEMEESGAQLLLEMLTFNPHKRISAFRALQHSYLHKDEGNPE
Chain of Ephrin type-A receptor 4 (Homo sapiens) (P54764 whole entry): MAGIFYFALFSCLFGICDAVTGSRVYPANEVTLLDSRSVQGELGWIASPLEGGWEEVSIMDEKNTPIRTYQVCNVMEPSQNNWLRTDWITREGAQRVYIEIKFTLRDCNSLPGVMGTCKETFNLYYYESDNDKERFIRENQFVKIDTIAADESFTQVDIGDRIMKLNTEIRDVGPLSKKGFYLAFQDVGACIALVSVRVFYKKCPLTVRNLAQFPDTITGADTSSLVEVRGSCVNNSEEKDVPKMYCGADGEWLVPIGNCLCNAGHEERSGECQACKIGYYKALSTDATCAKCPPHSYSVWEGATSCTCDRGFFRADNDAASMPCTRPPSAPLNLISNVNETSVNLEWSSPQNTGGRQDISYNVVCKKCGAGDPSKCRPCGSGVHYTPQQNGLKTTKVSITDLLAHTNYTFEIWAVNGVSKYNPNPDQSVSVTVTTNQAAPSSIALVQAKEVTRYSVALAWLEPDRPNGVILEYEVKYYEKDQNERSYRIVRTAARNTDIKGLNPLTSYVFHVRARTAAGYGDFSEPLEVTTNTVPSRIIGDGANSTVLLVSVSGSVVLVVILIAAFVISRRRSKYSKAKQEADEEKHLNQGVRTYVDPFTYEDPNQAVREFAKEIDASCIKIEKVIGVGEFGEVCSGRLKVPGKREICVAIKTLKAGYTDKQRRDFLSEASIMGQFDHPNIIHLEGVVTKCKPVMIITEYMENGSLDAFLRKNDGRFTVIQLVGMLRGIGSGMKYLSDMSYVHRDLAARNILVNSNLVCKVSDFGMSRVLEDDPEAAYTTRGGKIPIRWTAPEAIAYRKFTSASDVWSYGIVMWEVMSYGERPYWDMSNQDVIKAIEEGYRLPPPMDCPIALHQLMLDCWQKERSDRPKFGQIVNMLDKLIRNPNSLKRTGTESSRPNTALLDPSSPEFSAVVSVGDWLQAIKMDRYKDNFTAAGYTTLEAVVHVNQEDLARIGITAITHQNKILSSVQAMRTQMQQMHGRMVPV
Chain of High affinity nerve growth factor receptor (Homo sapiens) (P04629 33-796 limits assumed): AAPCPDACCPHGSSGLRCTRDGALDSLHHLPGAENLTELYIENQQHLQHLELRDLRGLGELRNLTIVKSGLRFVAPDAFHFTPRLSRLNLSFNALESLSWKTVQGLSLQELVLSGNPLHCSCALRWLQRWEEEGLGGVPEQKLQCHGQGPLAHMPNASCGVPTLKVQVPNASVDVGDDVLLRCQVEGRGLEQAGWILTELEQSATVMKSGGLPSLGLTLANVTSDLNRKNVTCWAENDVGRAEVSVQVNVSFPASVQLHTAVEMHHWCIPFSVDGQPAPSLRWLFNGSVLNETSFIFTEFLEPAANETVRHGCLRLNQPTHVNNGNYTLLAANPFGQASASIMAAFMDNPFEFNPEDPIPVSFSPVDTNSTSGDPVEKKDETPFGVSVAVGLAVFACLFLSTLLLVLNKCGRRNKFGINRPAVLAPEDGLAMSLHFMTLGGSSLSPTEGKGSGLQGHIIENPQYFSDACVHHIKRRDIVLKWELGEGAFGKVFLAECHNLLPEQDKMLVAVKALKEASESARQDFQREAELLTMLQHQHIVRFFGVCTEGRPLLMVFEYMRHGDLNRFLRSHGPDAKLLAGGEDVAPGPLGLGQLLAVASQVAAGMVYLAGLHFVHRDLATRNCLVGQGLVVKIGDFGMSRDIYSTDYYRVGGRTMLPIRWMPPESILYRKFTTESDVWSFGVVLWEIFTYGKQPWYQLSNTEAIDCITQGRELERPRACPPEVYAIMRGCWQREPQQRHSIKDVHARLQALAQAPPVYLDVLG
Chain of Focal adhesion kinase 1 (Homo sapiens) (Q05397 2-1052 limits assumed): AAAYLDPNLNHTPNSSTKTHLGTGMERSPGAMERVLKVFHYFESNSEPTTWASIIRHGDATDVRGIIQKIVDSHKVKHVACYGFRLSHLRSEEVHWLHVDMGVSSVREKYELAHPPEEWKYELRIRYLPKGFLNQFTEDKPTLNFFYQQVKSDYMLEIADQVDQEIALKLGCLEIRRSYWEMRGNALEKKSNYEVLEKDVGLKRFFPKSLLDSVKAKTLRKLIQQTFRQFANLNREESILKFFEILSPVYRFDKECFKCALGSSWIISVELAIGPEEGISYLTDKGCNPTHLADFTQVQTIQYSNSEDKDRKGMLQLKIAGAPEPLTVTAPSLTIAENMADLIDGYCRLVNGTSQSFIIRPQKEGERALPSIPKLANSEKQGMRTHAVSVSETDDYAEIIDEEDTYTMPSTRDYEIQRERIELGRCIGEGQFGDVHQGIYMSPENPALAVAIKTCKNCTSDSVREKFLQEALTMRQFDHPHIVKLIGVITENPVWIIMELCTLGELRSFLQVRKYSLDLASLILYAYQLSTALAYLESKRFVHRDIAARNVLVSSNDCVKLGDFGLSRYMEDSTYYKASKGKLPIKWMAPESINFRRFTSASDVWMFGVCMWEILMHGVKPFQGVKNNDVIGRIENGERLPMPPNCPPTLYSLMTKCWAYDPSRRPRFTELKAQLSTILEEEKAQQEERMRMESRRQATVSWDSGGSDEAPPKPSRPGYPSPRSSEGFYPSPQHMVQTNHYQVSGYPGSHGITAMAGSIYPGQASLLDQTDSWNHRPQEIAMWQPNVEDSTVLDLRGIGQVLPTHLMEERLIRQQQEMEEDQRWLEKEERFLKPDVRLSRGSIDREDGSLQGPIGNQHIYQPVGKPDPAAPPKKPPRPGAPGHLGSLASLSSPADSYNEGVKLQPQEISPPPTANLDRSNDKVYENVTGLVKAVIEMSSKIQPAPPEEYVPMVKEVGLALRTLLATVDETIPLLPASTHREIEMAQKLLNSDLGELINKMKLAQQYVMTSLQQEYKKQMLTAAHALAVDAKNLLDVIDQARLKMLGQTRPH

## O=C(N[C@@H](C1CC1)C(F)(F)F)c1cc(-c2cnn3cc(-c4ccc(F)cc4)cnc23)cs1
[1]
  inhibition: 78%
[2]
  fold change (FC): 0.04
[3]
  inhibition: 11%

## CNC(=O)c1ccccc1Oc1nc(Nc2cc(OC)c(OC)c(OC)c2)ncc1Br
[4]
  inhibition: 2%
[5]
  inhibition: 15%

## CC(C)[C@H](NC(=O)c1cc(-c2cnn3cc(-c4ccc(OCCN5CCCCC5)cc4)cnc23)cs1)C(F)(F)F
[6]
  inhibition: 11%
[7]
  inhibition: 0%
[8]
  inhibition: 0%
[9]
  fold change (FC): 0.3
[10]
  fold change (FC): 0.07
[11]
  inhibition: 0%
[12]
  fold change (FC): 0.05
